# Results reported in ChEMBL document CHEMBL1158680, “Chemical constituents and biological activities of the fruit of Zanthoxylum integrifoliolum” (1999).
# How the values were obtained:
# Aorta [1] = experiment: Vasorelaxation activity in rat aorta assessed as inhibition of norepinephrine-induced phasic contraction at 1 ug/ml preincubated for 15 mins relative to control; format: functional; set-up: scale not given: the % may be the effect or the level left
# Outline: (§1)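 Rat aorta was preincubated with test sample or 0.1% DMSO vehicle at 37 °C for 15 min. Contraction was then evoked with high K+ (80 mM) or norepinephrine (3 μM). Response is expressed as percent of control contraction, mean ± SEM, n = 3.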
# Aorta [2] = experiment: Vasorelaxation activity in rat aorta assessed as inhibition of norepinephrine-induced tonic contraction at 1 ug/ml preincubated for 15 mins relative to control; format: functional; set-up: scale not given: the % may be the effect or the level left; outline: as §1
smiles,measurement,setting,value
COc1cc2nc(N3CCN(C(=O)c4ccco4)CC3)nc(N)c2cc1OC [PRAZOSIN],Activity,Aorta [1],0%
same,Activity,Aorta [2],0%
